Assay outcomes as filed in PubChem BioAssay.
TRPC4 agonist – TRPC4 (mouse) channel activation | HEK293 TRPC4beta/mu-opioid, Fluo4 calcium fluorescence; hits give high values | 310,000 compounds, 0.49% hits | AID 2237 | Q9QUQ5 | B-score at 10 µM;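 active = B-score above 5 SD of library B-scores, and initial fluorescence ratio not above library mean plus 5 SD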;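 also: positive B-score marks a calcium rise read as TRPC4 activation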
Target sequence (Q9QUQ5 whole entry, looked up): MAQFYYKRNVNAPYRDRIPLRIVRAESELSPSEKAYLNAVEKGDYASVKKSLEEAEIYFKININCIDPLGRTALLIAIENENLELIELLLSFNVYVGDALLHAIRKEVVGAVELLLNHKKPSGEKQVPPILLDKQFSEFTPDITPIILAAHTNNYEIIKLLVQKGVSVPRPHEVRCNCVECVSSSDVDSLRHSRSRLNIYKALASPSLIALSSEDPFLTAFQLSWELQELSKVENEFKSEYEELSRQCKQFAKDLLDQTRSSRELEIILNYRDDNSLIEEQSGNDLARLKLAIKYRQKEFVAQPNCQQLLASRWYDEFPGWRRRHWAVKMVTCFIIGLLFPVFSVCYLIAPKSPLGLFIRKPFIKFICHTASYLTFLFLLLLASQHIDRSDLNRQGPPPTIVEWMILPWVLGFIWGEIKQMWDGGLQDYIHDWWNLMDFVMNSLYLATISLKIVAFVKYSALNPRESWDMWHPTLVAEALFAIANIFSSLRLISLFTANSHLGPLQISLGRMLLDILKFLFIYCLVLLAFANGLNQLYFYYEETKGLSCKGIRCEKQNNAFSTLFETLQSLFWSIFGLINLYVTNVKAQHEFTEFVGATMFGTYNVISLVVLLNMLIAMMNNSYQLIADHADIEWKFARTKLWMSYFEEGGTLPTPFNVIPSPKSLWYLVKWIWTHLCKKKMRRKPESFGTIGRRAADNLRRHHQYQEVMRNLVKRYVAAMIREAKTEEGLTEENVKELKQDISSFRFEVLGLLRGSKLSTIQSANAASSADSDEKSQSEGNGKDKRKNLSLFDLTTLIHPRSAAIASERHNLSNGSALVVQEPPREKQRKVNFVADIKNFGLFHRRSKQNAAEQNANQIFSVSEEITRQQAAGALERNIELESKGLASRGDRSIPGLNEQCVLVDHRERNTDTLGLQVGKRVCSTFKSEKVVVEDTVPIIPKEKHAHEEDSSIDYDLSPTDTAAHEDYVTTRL
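system = HEK293 cells stably co-expressing mouse TRPC4beta and mu-opioid receptor | schedule = Fluo4 dye loading 45 min at room temperature, 110 s recording | measure = B-scored integrated calcium fluorescence ratio | signal = Fluo4 calcium-sensitive dye fluorescence, kinetic, 1 Hz baseline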
TRPC6 inhibitor – inhibitors of mouse TRPC6 channel; Q61143; HEK293-TRPC6, membrane potential dye, ACh-evoked depolarization; hits give low values; B-score at 10 µM; 310,000 compounds, 1.1% hits; AID 2553;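 active = B-score under library mean minus 3 SD, initial fluorescence not abnormally high, positive integrated signal ratio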;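 also: B-score derived from integrated fluorescence ratio over the kinetic read; more negative B-score means stronger inhibition of depolarization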
TRPC6 activator – mouse TRPC6 channel activation; Q61143; B-score at 10 µM; 310,000 compounds, 0.13% hits; HEK293-TRPC6 membrane potential dye fluorescence; hits give high values;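 active = B-score of the integrated fluorescence ratio above library mean plus 3 SD, and starting fluorescence ratio within library mean plus 5 SD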;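 also: higher score means more depolarization so channel activation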
TRPC4 block – blocks the mouse TRPC4 cation channel; Q9QUQ5; HEK293 TRPC4beta/mu-opioid, DAMGO-evoked Fluo4 calcium flux; hits give low values; B-score at 10 µM; 300,000 compounds, 0.39% hits; AID 2247;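 active = B-score over 3 SD under the library average, no early fluorescence shift, positive overall ratio signal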
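material = TRPC4beta/mu-opioid receptor HEK293 cell line | probe or stimulus = sequential submaximal and maximal DAMGO stimulation | compound dosing = one concentration per compound | measured by = Fluo4 Ca2+ flux fluorescence | evaluation = integrated fluorescence ratio relative to baseline, converted to per-well B score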
TRPC4 potent – allosteric potentiators of mouse TRPC4 channel; Q9QUQ5; HEK293 TRPC4beta/mu-opioid, DAMGO EC20, Fluo-4 Ca2+ flux; hits give high values; B-score at 10 µM; 310,000 compounds, 0.42% hits; AID 2227;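 active = B-score of calcium response area above 5 SD of library B-scores, with initial fluorescence ratio within 5 SD of library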
TRPC4 spec 2 – second check of whether TRPC6 inhibitors also affect mouse TRPC4 | shares compounds with TRPC6 inhibitor | HEK293 TRPC4/MOR, membrane potential dye fluorescence; channel activated by saturating DAMGO dose | inhibition, % at 10 µM | 920 compounds, 42% hits;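 active = compounds whose fluorescence signal differed from control wells by over 3 SD, either direction, in both duplicate plates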
TRPC4 spec – tests whether TRPC6 inhibitors also affect mouse TRPC4. shares compounds with TRPC6 inhibitor. HEK293 TRPC4/mu-opioid, membrane potential fluorescence. activity change, negative = inhibition, % at 10 µM. 920 compounds, 61% hits;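 active = rise or fall in signal beyond 3 SD of buffer-only wells in both replicate plates, either sign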;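 also: integrated kinetic ratio of fluorescence range over baseline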
HEK293 MPD ctr 2-1 – parental HEK293 nonspecific activity of TRPC6 inhibitors, second screen. shares compounds with TRPC6 inhibitor. parental HEK293 membrane potential dye fluorescence; maximal acetylcholine challenge after compound addition. signal change vs control, % at 10 µM. 920 compounds, 31% hits. AID 2779;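 active = membrane potential signal moving either way by over 3 SD of the maximum-effect control, in both duplicate plates, meaning non-specific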
HEK293 MPD ctr-1 – counter-screen for TRPC6 inhibitors: effect in parental HEK293 cells; shares compounds with TRPC6 inhibitor; AID 2780; 920 compounds, 60% hits; membrane potential signal change, % at 10 µM; parental HEK293 membrane potential dye fluorescence;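 active = membrane potential signal shifting up or down by more than 3 SD of buffer-only wells, on both duplicate plates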
HEK293 MPD ctr-2 – checks TRPC6 modulator effects in parental HEK293 cells. shares compounds with TRPC6 inhibitor. membrane potential signal change, % at 10 µM. 2,400 compounds, 51% hits. membrane potential dye fluorescence;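 active = membrane potential signal moves up or down beyond 5 SD from buffer-only wells, on both duplicate plates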
HEK293 MPD ctr 2-2 – second check of TRPC6 modulator effects in parental HEK293 cells; shares compounds with TRPC6 inhibitor; membrane potential dye fluorescence; after compound, maximal acetylcholine stimulation; inhibition, % at 10 µM; 2,400 compounds, 14% hits; AID 488926;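 active = membrane potential signal drops by more than 5 SD from the mean control signal, in both duplicate plates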
TRPC4/MOR mod – tests whether TRPC6 modulators also affect mouse TRPC4. shares compounds with TRPC6 inhibitor. HEK293 TRPC4/mu-opioid, membrane potential fluorescence. percent change from control (negative = decrease, positive = increase), % at 10 µM. 2,400 compounds, 69% hits;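 active = membrane potential signal moved up or down beyond 5 SD of buffer control wells, in both duplicate plates, actives on both sides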
TRPC4 ctr inh 2 – second check of whether TRPC6 modulators also affect mouse TRPC4. shares compounds with TRPC6 inhibitor. HEK293 TRPC4/mu-opioid, membrane potential dye fluorescence; stimulated with maximal-effect DAMGO. inhibition, % at 10 µM. 2,400 compounds, 55% hits;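 active = drop in membrane potential signal beyond 5 SD of the control wells in both duplicate plates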;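 also: TRPC4 counter screen for TRPC6 hits run under conditions tuned for TRPC6 not TRPC4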
TRPC6 inh conf – mouse TRPC6 inhibitor confirmation; shares compounds with TRPC6 inhibitor; HEK293-TRPC6, membrane potential dye, ACh-evoked depolarization; 3,300 compounds, 43% hits; inhibition, % at 10 µM;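 active = fluorescence ratio falls more than 5 SD below the full-stimulation control mean, in both duplicate runs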;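 also: integrated fluorescence ratio of peak minus minimum over baseline after agonist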
TRPC6 act confirm – confirmation of mouse TRPC6 activators; HEK293-TRPC6 membrane potential dye fluorescence, FDSS; 2,800 compounds, 11% hits; shares compounds with TRPC6 inhibitor; AID 488961; activation, % at 10 µM;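 active = ratio signal rise beyond 5 SD above unstimulated control wells' mean, seen in both duplicate runs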
Of the large screens only hits and unclear results are named; the others gave an inactive call (follow-up assays come after a bar, where shown). Compounds with a hit are over-represented: about 2.3% of the library has one in this group of screens.

CCOC(=O)c1[nH]n(-c2ccc(Cl)cc2)c(=O)c1C	TRPC6 inhibitor -7.8 | TRPC4 spec 2 inactive | TRPC4 spec inactive | HEK293 MPD ctr 2-1 inactive | HEK293 MPD ctr-1 inactive | TRPC6 inh conf inactive | TRPC6 act confirm inactive
Cc1cccc(NC(=S)NC2CC3CCCC(C2)N3Cc2cccs2)c1 (centres undefined)	TRPC6 inhibitor -6.95 | TRPC4 spec 2 inactive | TRPC4 spec inactive | HEK293 MPD ctr 2-1 inactive | HEK293 MPD ctr-1 -0.4% | TRPC6 inh conf inactive | TRPC6 act confirm inactive
Cn1c2c(c(=O)n(C)c1=O)C(C(F)(F)F)(C(F)(F)F)N=C(c1ccc(Cl)cc1)N2	TRPC6 inhibitor -7.9 | TRPC4 spec 2 76% | TRPC4 spec 20% | HEK293 MPD ctr 2-1 inactive | HEK293 MPD ctr-1 11% | TRPC6 inh conf 101% | TRPC6 act confirm inactive
CCOc1ccc(N(C(=O)Cn2nnc3ccccc32)C(C(=O)NC(C)(C)CC)c2cccn2C)cc1 (centres undefined)	none
OC(CNC1Cc2ccccc2C1)COc1ccc(Cl)cc1 (centres undefined)	none
Cn1nccc1C(=O)OCC(=O)Nc1ccccc1Cl	none
CC(C)(C)c1ccc(C(=O)OCCN2CCCCC2)cc1	TRPC6 activator 12.6 | HEK293 MPD ctr-2 127.5% | HEK293 MPD ctr 2-2 inactive | TRPC4/MOR mod 26.0% | TRPC4 ctr inh 2 55.5% | TRPC6 inh conf inactive | TRPC6 act confirm 66.0%
O=C(NCc1ccccc1)/C(=C/c1ccco1)NC(=O)c1ccco1	none
O=C(Nc1ccc(CN2CCOCC2)cc1)c1ccc(-c2cccc([N+](=O)[O-])c2)o1	none
Cc1cc(NC(=O)c2ccc3c(c2)C(=O)N(C)C3=O)no1	TRPC6 inhibitor -6.1 | HEK293 MPD ctr-2 -99% | HEK293 MPD ctr 2-2 inactive | TRPC4/MOR mod -19% | TRPC4 ctr inh 2 inactive | TRPC6 inh conf inactive | TRPC6 act confirm inactive
CC(C)(C)Sc1ccc([N+](=O)[O-])cc1C(=O)Nc1ccncc1	none
CCOC(=O)c1nc2cc3n(c(C)c-2c1C)C(C)C(CC)=C3C (centres undefined)	TRPC6 inhibitor -6.5 | HEK293 MPD ctr-2 158% | HEK293 MPD ctr 2-2 174% | TRPC4/MOR mod 24% | TRPC4 ctr inh 2 34% | TRPC6 inh conf 52% | TRPC6 act confirm inactive
OC(C#CCN1CCCC1)(c1ccccc1)c1cccc(F)c1 (centres undefined)	TRPC6 inhibitor -5.5 | HEK293 MPD ctr-2 inactive | HEK293 MPD ctr 2-2 123% | TRPC4/MOR mod 14% | TRPC4 ctr inh 2 32% | TRPC6 inh conf 96%
N=c1ccn(Cc2ccc(Cl)cc2)cc1	none
CCCCc1ccc(/C(C)=N/Nc2cc(N3CCOCC3)nc(C)n2)cc1	TRPC6 inhibitor -5.23 | HEK293 MPD ctr-2 inactive | HEK293 MPD ctr 2-2 inactive | TRPC4/MOR mod inactive | TRPC4 ctr inh 2 inactive | TRPC6 inh conf inactive | TRPC6 act confirm inactive
CN(C)c1nc(F)c(F)c(S(=O)(=O)c2ccccc2)c1F	TRPC6 inhibitor -5.3 | HEK293 MPD ctr-2 inactive | HEK293 MPD ctr 2-2 inactive | TRPC4/MOR mod inactive | TRPC4 ctr inh 2 inactive | TRPC6 inh conf inactive | TRPC6 act confirm inactive
CC1=Nc2ccccc2/C1=C/c1sc(=N)n(-c2nccs2)c1O	TRPC6 activator 36 | HEK293 MPD ctr-2 714% | HEK293 MPD ctr 2-2 inactive | TRPC4/MOR mod 110% | TRPC4 ctr inh 2 inactive | TRPC6 inh conf inactive | TRPC6 act confirm 192%
CC(C)C(O)(C#CCN1CCCCCC1)c1ccccc1 (centres undefined)	TRPC6 inhibitor -7.1 | TRPC4 spec 2 inactive | TRPC4 spec 13% | HEK293 MPD ctr 2-1 inactive | HEK293 MPD ctr-1 11% | TRPC6 inh conf 61%
Cc1ccc(-c2nc(C(=O)NCCCN3CCOCC3)cc3c2[nH]c2ccccc23)cc1	TRPC6 inhibitor -6.63 | TRPC4 spec 2 57.5% | TRPC4 spec -16.5% | HEK293 MPD ctr 2-1 inactive | HEK293 MPD ctr-1 -165.5% | TRPC6 inh conf inactive | TRPC6 act confirm inactive
CN(C)CCN(C(=O)c1ccc(C(=O)c2ccccc2)cc1)c1nc2cc3c(cc2s1)OCO3	none
CNc1nc(N)c([N+](=O)[O-])c(Nc2ccccc2OC)n1	none
COc1cc(/C=C2/CC/C(=C/c3ccc(O)c(OC)c3)C2=O)ccc1O	TRPC4 agonist 43, TRPC6 activator 14 | HEK293 MPD ctr-2 451% | HEK293 MPD ctr 2-2 149% | TRPC4/MOR mod 100% | TRPC4 ctr inh 2 inactive | TRPC6 inh conf inactive | TRPC6 act confirm 97%
CCOC(=O)c1ccccc1NC(=O)CSc1ccc(-c2ccccn2)nn1	none
Cc1nc2ncnn2c(N2CCN(c3cccc(C(F)(F)F)c3)CC2)c1C	TRPC6 activator 13 | HEK293 MPD ctr-2 338% | HEK293 MPD ctr 2-2 inactive | TRPC4/MOR mod 65% | TRPC4 ctr inh 2 inactive | TRPC6 inh conf inactive | TRPC6 act confirm 130%
CN(C(=O)c1ccoc1)c1ccc2ccccc2c1	none
OC(C#CCN1CCCCC1)(c1ccccc1)c1ccccc1	TRPC6 inhibitor -7.5 | TRPC4 spec 2 inactive | TRPC4 spec 1.1% | HEK293 MPD ctr 2-1 -28% | HEK293 MPD ctr-1 2.4% | TRPC6 inh conf 81% | TRPC6 act confirm inactive
N=c1n(CCN2CCOCC2)c2ccccc2n1CC(=O)c1ccc(Cl)c(Cl)c1	none
OC(C#CCN1CCCC1)(c1ccccc1)c1ccccc1	TRPC6 inhibitor -8.7 | TRPC4 spec 2 inactive | TRPC4 spec 2.5% | HEK293 MPD ctr 2-1 -14% | HEK293 MPD ctr-1 5.6% | TRPC6 inh conf 66%
